In general, IC50 refers to the midpoint of a concentration-inhibition curve. As a reminder, the GI50 is the concentration at which growth is held to half of that of the control. A lower GI50 goes with greater sensitivity of the cells.

These results are taken from ChEMBL document CHEMBL3758076, “Azaphilones from an Acid Mine Extremophile Strain of a Pleurostomophora sp” (J Nat Prod, 2015).

One assay has as its target T1, Caspase-1 (Homo sapiens, UniProt P29466).
T1 sequence (P29466 whole entry): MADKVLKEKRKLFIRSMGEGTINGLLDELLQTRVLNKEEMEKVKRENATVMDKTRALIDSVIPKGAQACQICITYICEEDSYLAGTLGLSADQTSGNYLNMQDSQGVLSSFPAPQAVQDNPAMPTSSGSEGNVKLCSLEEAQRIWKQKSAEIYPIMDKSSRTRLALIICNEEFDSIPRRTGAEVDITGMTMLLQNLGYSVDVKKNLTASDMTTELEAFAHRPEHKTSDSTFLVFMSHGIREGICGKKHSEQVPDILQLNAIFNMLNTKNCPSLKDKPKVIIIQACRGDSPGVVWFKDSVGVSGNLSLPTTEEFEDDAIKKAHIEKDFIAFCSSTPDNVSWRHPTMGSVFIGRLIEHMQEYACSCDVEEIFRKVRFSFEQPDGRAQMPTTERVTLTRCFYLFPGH
Kind of assay: Inhibition of caspase-1 (unknown origin).

In the next assay the target is Stromelysin-1 (Homo sapiens, UniProt P08254). The assay is described as follows: Inhibition of MMP-3 (unknown origin).
The test system of assay [1] is THP-1. Kind of assay: Antiinflammatory activity in human THP1 cells assessed as suppression of LPS and TiO2-induced IL-6 production at 10 uM after 24 hrs by induced inflammasome assay. The format is functional, cell-based. Summed up: (§1)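 THP-1 cells stimulated with bacterial LPS plus titanium dioxide (TiO2) to drive proinflammatory cytokine output and NLRP3 inflammasome assembly. Compounds were added to the induced cells, and IL-6, IL-33, TNF-α and IL-1β production was then measured.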

Assay [2] deals with THP-1. The assay is described as follows: Antiinflammatory activity in human THP1 cells assessed as suppression of LPS and TiO2-induced IL-33 production at 10 uM after 24 hrs by induced inflammasome assay. The class given is functional, cell-based. In short, it runs like this:
as §1

For assay [3], the system named is THP-1. The assay is described as follows: (§2) Antiinflammatory activity in human THP1 cells assessed as suppression of LPS and TiO2-induced TNF-alpha production at 10 uM after 24 hrs by induced inflammasome assay. The format is functional. In short, it runs like this: as §1
In assay [4] the test system is THP-1. Kind of assay: (§3) Antiinflammatory activity in human THP1 cells assessed as suppression of LPS and TiO2-induced IL-1beta production at 10 uM after 24 hrs by induced inflammasome assay. The class given is functional. In short, it runs like this:
as §1

The subject of assay [5] is THP-1. The assay is described as follows: Antiinflammatory activity against human THP1 cells assessed as suppression of LPS and TiO2-induced IL-6 production at 100 uM after 24 hrs by induced inflammasome assay. The class given is functional, cell-based. Summed up:
as §1

The subject of assay [6] is THP-1. Kind of assay: Antiinflammatory activity against human THP1 cells assessed as suppression of LPS and TiO2-induced IL-33 production at 100 uM after 24 hrs by induced inflammasome assay. The format is functional, cell-based. In short, it runs like this:
as §1

The test system of assay [7] is THP-1. The assay is described as follows: Antiinflammatory activity against human THP1 cells assessed as suppression of LPS and TiO2-induced TNF-alpha production at 100 uM after 24 hrs by induced inflammasome assay. The format is functional, cell-based. In short, it runs like this: as §1
For assay [8], the system named is THP-1. The assay is described as follows: Antiinflammatory activity in human THP1 cells assessed as suppression of LPS and TiO2-induced IL-1beta production at 100 uM after 24 hrs by induced inflammasome assay. The format is functional, cell-based. Summed up:
as §1

For assay [9], the system named is MOLT-4. The assay is described as follows: Cytotoxicity against human MOLT4 cells at 1 to 10 uM after 72 hrs by Alamar Blue viability assay. The format is functional, cell-based. (In general: The colour change of resazurin is a common sign of viable cells or microbes.)
In assay [10] the test system is RPMI-8226. The assay is described as follows: Cytotoxicity against human RPMI8226 cells at 1 to 10 uM after 72 hrs by Alamar Blue viability assay. The class given is functional, cell-based.
For assay [11], the system named is SR. The assay is described as follows: Cytotoxicity against human SR cells at 1 to 10 uM after 72 hrs by Alamar Blue viability assay. The class given is functional, cell-based.
Assay [12] relates to LOX IMVI. Kind of assay: Cytotoxicity against human LOXIMVI cells at 1 to 10 uM after 72 hrs by Alamar Blue viability assay. The class given is functional, cell-based.
In assay [13] the test system is CCRF-CEM. Kind of assay: Cytotoxicity against human CCRF-CEM cells at 1 to 10 uM after 72 hrs by Alamar Blue viability assay. The class given is functional, cell-based.
Assay [14] relates to MOLT-4. Kind of assay: (§4) Cytotoxicity against human MOLT4 cells after 96 hrs by Hoechst-staining based nuclei image analysis. The class given is functional.
For assay [15], the system named is RPMI-8226. The assay is described as follows: (§5) Cytotoxicity against human RPMI8226 cells after 96 hrs by Hoechst-staining based nuclei image analysis. The class given is functional.
Assay [16] relates to SR. Kind of assay: Cytotoxicity against human SR cells after 96 hrs by Hoechst-staining based nuclei image analysis. The format is functional.
Assay [17] concerns LOX IMVI. Kind of assay: Cytotoxicity against human LOXIMVI cells after 96 hrs by Hoechst-staining based nuclei image analysis. The format is functional.
Assay [18] is described as follows: as §2. The class given is functional, THP-1. In short, it runs like this:
as §1

A short description of assay [19]: as §3. The class given is functional, THP-1. In short, it runs like this:
as §1

Assay [20] is described as follows: Cytotoxicity against human MOLT4 cells after 72 hrs by Alamar Blue viability assay. The format is functional. The following applies: MOLT-4, 72 h.
Assay [21] can be described thus: Cytotoxicity against human RPMI8226 cells after 72 hrs by Alamar Blue viability assay. The following applies: RPMI-8226, 72 h. The format is functional.
The subject of assay [22] is SR. Kind of assay: Cytotoxicity against human SR cells after 72 hrs by Alamar Blue viability assay. The class given is functional.
Assay [23] in a line: Cytotoxicity against human LOXIMVI cells after 72 hrs by Alamar Blue viability assay. To be noted: LOX IMVI. The class given is functional.
In assay [24] the test system is CCRF-CEM. The assay is described as follows: Cytotoxicity against human CCRF-CEM cells after 72 hrs by Alamar Blue viability assay. The class given is functional.
Assay [25] has as its system Y79. Kind of assay: Cytotoxicity against human Y79 cells after 72 hrs by Alamar Blue viability assay. The class given is functional, cell-based. The following applies: Y79, 72 h.
A short description of assay [26]: as §4. The class given is functional. The following applies: MOLT-4, 96 h.
The nature of assay [27]: as §5. The class given is functional. The following applies: RPMI-8226, 96 h.
Assay [28] deals with CCRF-CEM. Kind of assay: Cytotoxicity against human CCRF-CEM cells after 96 hrs by Hoechst-staining based nuclei image analysis. The format is functional.
Assay [29] concerns Y79. The assay is described as follows: Cytotoxicity against human Y79 cells after 96 hrs by Hoechst-staining based nuclei image analysis. The class given is functional, cell-based. To be noted: Y79, 96 h.

The structures appear in SMILES notation. Calls of active or inactive are those of the source. No cut-off for these calls is given here.

Stromelysin-1, sequence (P08254 whole entry): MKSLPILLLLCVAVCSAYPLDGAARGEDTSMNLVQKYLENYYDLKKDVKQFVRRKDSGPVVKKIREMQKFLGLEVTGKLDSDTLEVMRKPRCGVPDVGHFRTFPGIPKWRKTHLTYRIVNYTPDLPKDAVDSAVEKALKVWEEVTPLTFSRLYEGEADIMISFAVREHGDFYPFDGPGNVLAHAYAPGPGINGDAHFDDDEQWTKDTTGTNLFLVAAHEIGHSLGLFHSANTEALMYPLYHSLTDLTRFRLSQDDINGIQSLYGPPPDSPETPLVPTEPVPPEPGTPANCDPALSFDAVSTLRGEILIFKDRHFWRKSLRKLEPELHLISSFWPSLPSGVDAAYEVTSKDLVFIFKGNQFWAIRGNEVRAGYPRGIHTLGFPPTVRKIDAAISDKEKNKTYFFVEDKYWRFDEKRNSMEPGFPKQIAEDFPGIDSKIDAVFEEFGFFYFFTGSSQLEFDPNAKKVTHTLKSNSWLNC

On to `CCCCCCCCCC(=O)C1=C2C=C3C=C(C[C@H](C)O)N(CCO)C=C3C(=O)[C@]2(C)OC1=O`, for which the IC50 at Caspase-1 came out at 50 µM; against Stromelysin-1 it was 45 µM.
As to `CCCCCCCCCC(=O)[C@@H]1C(=O)O[C@@]2(C)C(=O)C=C3C=C(C[C@H](C)O)OC=C3[C@@H]12`, the result in the assay on THP-1 [1], in the assay on THP-1 [2], in the assay on THP-1 [3], in the assay with THP-1 [4], with MOLT-4 [9] and in the assay on RPMI-8226 [10] was inactive. The outcome in the assay with SR [11], with LOX IMVI [12], with CCRF-CEM [13], with MOLT-4 [14], with RPMI-8226 [15] and in the assay with SR [16] was inactive. Also, the result in the assay on LOX IMVI [17] was inactive. The outcome with THP-1 [5], in the assay on THP-1 [6], in the assay on THP-1 [7] and in the assay with THP-1 [8] was Active. The IC50 turned out to be 150 µM against Caspase-1 and 130 µM against Stromelysin-1.
For `CCCCCCCCCC(=O)[C@@]12O[C@@]13C1=COC(C[C@H](C)O)=CC1=CC(=O)[C@]3(C)OC2=O`, the result with THP-1 [1] and in the assay on THP-1 [2] was Active. Moreover, the Activity in assay [18] and in assay [19] was 95% in each case. The IC50 against Caspase-1 turned out to be 25 µM; on Stromelysin-1, 15 µM; in the assay on Y79 [25] it was 1.1 µM; with Y79 [29] it was 1.1 µM. The GI50 (in assay [20]; in [21]; in the assay on SR [22]; in assay [23]; in assay [26]; in assay [27]) was 10 µM in each case. Also, the GI50 in the assay on SR [16] is 10 µM. For the same compound, the GI90 in the assay with CCRF-CEM [24] and with CCRF-CEM [28] was 10 µM throughout.
Turning to `CCCCCCCCCC(=O)C[C@@H]1C2=COC(C[C@H](C)O)=CC2=CC(=O)[C@]1(C)O`, the outcome in the assay with MOLT-4 [9], in the assay on RPMI-8226 [10], in the assay on SR [11], in the assay with LOX IMVI [12], with CCRF-CEM [13] and in the assay on MOLT-4 [14] was inactive. Moreover, the outcome in the assay on RPMI-8226 [15], in the assay with SR [16] and in the assay with LOX IMVI [17] was inactive.
